# High-throughput results: PubChem, Broad Institute
# Only some compounds are listed: those with a hit (about 3.1% of all), similar ones and a draw of the others.
# DENV2 CPE rescue: DENV2-induced cell death inhibition | CPE inhibition, % at 9.99 µM | DENV2-infected cells, cytopathic effect rescue, plate reader | 350,000 tested, 1.7% active; in the data active = CPE inhibition above about 20%, passing the limit was not always enough; inconclusive = no clear call, values can overlap the other calls; tested in BHK-21 cells
# E-sel inducer: E-selectin induction on HUVECs; 260,000 tested, 0.37% active; HUVEC E-selectin immunofluorescence imaging; normalized: neutral wells 0, TNF-alpha wells 100; AID 686992; activation, % at 7.58 µM;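 active = mean E-selectin-positive cell signal at least 10% of the positive control, reached in at least 60% of replicates, without over 20% cell loss; inconclusive = no rule given, readout overlaps actives, possibly toxicity-flagged; inactive = the rest, including those meeting only one limit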
# Target sequence (P16581 whole entry, looked up): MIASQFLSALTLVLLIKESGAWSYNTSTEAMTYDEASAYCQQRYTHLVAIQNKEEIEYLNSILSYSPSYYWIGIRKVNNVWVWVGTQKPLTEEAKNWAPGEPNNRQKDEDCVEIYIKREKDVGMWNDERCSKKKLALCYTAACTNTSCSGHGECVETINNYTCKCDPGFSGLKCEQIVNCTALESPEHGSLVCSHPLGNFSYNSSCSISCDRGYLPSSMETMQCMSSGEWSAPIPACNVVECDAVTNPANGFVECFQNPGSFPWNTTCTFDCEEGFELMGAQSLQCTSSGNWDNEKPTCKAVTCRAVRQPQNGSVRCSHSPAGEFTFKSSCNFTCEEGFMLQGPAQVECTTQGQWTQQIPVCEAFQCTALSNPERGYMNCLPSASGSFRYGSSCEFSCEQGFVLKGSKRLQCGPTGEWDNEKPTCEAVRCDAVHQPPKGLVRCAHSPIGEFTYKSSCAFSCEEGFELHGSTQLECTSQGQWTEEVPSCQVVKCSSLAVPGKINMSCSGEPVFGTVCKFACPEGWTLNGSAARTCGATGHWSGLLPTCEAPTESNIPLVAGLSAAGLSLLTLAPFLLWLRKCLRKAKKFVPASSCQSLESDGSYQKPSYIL
#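 System: HUVEC, human umbilical vein endothelial cells; quantity: 3,000 cells/well; buffer or medium: EGM-2 medium, gelatin-coated wells; dosing: single-point compound dose; detection: immunofluorescence imaging; evaluation: % PE-positive cells; benchmarks: TNF-alpha, DMSO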
# Cneo AK release: causes C. neoformans cell lysis. 360,000 tested, 0.2% active. AID 651654. lysis activity, % at 15 µM. adenylate kinase release luminescence, 4 h; normalised: neutral wells 0, clomiphene wells 100;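 active = mean lysis activity across replicates of at least 80%, whatever share of replicates individually reach that level; inactive = mean lysis activity below 80%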
#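 Test system: log-phase Cryptococcus neoformans yeast cells. Input: 5 × 10^6 yeast cells/mL. Medium: fresh YPD growth medium. Doses: single dose. Incubation: static 4 h at 37 °C with compound, 1 h detection. Measured by: luminescent adenylate kinase detection reagent. Read-out: signal increase indicating cell lysis. Benchmarks: Clomiphene.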
# miR-122 sensor: blocks miR-122 activity in Huh7 sensor cells | Huh7 miR-122 Renilla luciferase sensor, 48 h; neutral wells = 0, positive control = 100 | activation (reporter increase), % at 12.5 µM | 340,000 tested, 0.3% active;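 active = mean replicate activation score at least 90 and every replicate individually at or above 90; inconclusive = only one of the two criteria met; inactive = neither criterion met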;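 also: higher luciferase means less miR-122 activity so hits act as miR-122 inhibitors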
# Ecoli rRNA inh: inhibitors of bacterial rRNA selective over humanized ribosomes | E. coli WT GFP vs humanized-ribosome RFP mutants, fluorescence, 24 h; active compounds read low; DMSO median 0, no signal -100 | GFP signal change (wild-type ribosome), % (test concentration not listed) | 350,000 tested, 1.6% active;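 active = significant combined selectivity score with lowered wild-type GFP, culture density cut under 30%, mutant RFP and density less affected; inactive = any of these conditions unmet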
# Hits are given with their value; - = inactive; ? = inconclusive; . = no result given; ! = not confirmed by another sample.
SMILES,DENV2 CPE rescue,E-sel inducer,Cneo AK release,miR-122 sensor,Ecoli rRNA inh
CC1CCN(Cc2cc(=O)oc3ccc4ccccc4c23)CC1,-,-,.,.,-23
CCc1csc(N2[C@@H](C#N)[C@@H](c3ccccc3C3=CCCC3)[C@@H]2CO)n1,-,-,.,.,-
Cc1cc(C)c2c(N)c(S(=O)(=O)c3ccccc3)sc2n1,.,-,-,-,.
CC(=O)O[C@H]1CC[C@@]2(C)[C@@H](CC[C@H]3[C@@H]4CC[C@H](C(C)O)[C@@]4(C)CC(=O)[C@@H]32)C1 (stereo partly drawn),37.3,-,-,-,-
COc1ccc(-c2cc(C)no2)cc1S(=O)(=O)Nc1ccccc1,-,.,-,119.7,-
N#Cc1cccc(-c2ccc3c(c2)[C@H]2[C@H](CCN2C(=O)c2ccccc2F)[C@H](CO)N3)c1,.,-,-,-,-25.5
CC(C)(C)CNC(=O)c1cccc2c1C(=O)c1ccc(N3CCCC3)cc1S2(=O)=O,29.1,-,-,-,-
CO[C@H]1CN(C)C(=O)c2cc(C#N)ccc2OC[C@H]2O[C@@H](CC[C@H]2OC)CCN(C)C(=O)[C@H]1C,-,-,-,.,-
CC(C)NC(=O)Nc1ccc2c(c1)CC(=O)N([C@H](C)CO)C[C@H](C)[C@H](CN(C)Cc1ccc(Cl)c(Cl)c1)O2,-,59,-,-,-
O=C(OCc1ccc([N+](=O)[O-])cc1)c1ccc(N2CCCC2)c([N+](=O)[O-])c1,-,.,.,.,-
CC(C)OC(=O)NCCOC(=O)Nc1ccc(Cl)cc1,-,-,.,.,-21
COc1cccc(C#Cc2ccc([C@H]3[C@H](CO)N4C(=O)CN(C(=O)Cc5cccnc5)C[C@@H]34)cc2)c1,-,-,.,.,-
C[C@H](CO)N1C[C@H](C)[C@@H](CN(C)Cc2ccc(Oc3ccccc3)cc2)Oc2ccc(NS(=O)(=O)c3cn(C)cn3)cc2CC1=O,-,-,109.6,-,-
COc1ccc2c3c([nH]c2c1)[C@@H](CO)N(C(=O)C1CCOCC1)CC31CCN(Cc2cccc(F)c2)CC1,.,.,.,.,-
C[C@H](CO)N1C[C@H](C)[C@@H](CN(C)C(=O)NC2CCCCC2)Oc2ccc(NC(=O)C3CC3)cc2C1=O,56!,-,-,-,-
CC(=O)N1[C@@H]2Cn3c(ccc(-c4ccc(F)cc4)c3=O)[C@H]1[C@@H](C(=O)N(C)C)[C@@H]2CO,27.2,-,-,.,-
C[C@H](CO)N1C[C@H](C)[C@H](CN(C)Cc2ccc(Oc3ccccc3)cc2)Oc2ccc(NC(=O)CCCCCC(=O)Nc3ccccc3N)cc2CC1=O,-,50,-,-,-
CO[C@@H]1CN(C)C(=O)c2cc(NC(=O)C3CCOCC3)ccc2OC[C@H](C)N(C(C)=O)C[C@@H]1C,.,-,.,-,-
C[C@@H]1CN([C@H](C)CO)C(=O)c2cc(C#CCN(C)C)cnc2O[C@@H]1CN(C)C(=O)NC1CCCCC1,-,-,-,-,-
COc1ccc(Oc2ccc(C(F)(F)F)cc2NC(=O)c2ccc(F)cc2)cc1,-,.,-,-,-
COc1ccccc1NC(=O)N1C[C@@H]2[C@H](c3ccccc31)[C@H](CO)N2C(C)=O,-,-,-,-,-
O=C(NC1CCCC1)c1cc(-c2ccccc2Cl)on1,-,.,-,-,-
CC(C)NC(=O)Nc1cccc2c1O[C@H](CN(C)C)[C@H](C)CN([C@@H](C)CO)C2=O,?,-,92.5,-,-
COc1ccc(NC(=O)N(C)C[C@H]2OCCCC[C@H](C)Oc3ccc(NC(=O)C4CCCCC4)cc3C(=O)N([C@@H](C)CO)C[C@@H]2C)cc1,.,-,90,-,-
ONC(=Nc1ccccc1Cl)c1c(F)cccc1F,-,.,.,.,-37
SMILES,DENV2 CPE rescue,E-sel inducer,Cneo AK release,miR-122 sensor,Ecoli rRNA inh
C[C@@H]1CN([C@H](C)CO)C(=O)c2c(c3ccccc3n2C)-c2ccccc2CO[C@@H]1CN(C)Cc1ccccc1,.,.,.,.,-
COc1ccc(NC(=O)N(C)C[C@H]2OCCCC[C@@H](C)Oc3ccc(N(C)C)cc3C(=O)N([C@@H](C)CO)C[C@@H]2C)cc1,-,-,-,-,-
Fc1ccc(-c2nc3c4ccccc4ccn3c2Cc2ccccc2)cc1,-,-,-,-,-
Cc1ccnc(NC(=O)C(Cc2ccccc2)NC(=O)c2ccccc2)c1 (stereo not drawn),38,-,-,-,.
CC(C)Cc1nnc(NS(=O)(=O)Cc2ccccc2)s1,.,.,-,-,.
C[C@@H]1CCCCO[C@H](CN(C)C(=O)CCC(F)(F)F)[C@H](C)CN([C@@H](C)CO)C(=O)c2cc(NC(=O)c3ccncc3)ccc2O1,.,-,.,.,-
